The subject of experiment [1] is IB3-1. Nature of the experiment: Inhibition of NFkappa B in human IB3-1 cells assessed as inhibition of TNF-alpha-induced IL8 mRNA accumulation at 50 uM after 24 hrs by RT-PCR analysis relative to control. Type of experiment: cell-based. In short, it runs like this: (§1)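 IB3-1 CF bronchial cells (ΔF508/W1282X, adeno12/SV40-immortalized) grown in LHC-8 with 5% FBS, without gentamycin, at 37 °C. Exposed to compound and TNF-α (80 ng/ml) for 24 h. Total RNA extracted with TRIzol, oligo(dT)-primed AMV reverse transcription, then 40-cycle real-time PCR with IL-8 primers. IL-8 mRNA expressed relative to uninduced IB3-1 cells; n = 3.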

Experiment [2] has as its system IB3-1. Nature of the experiment: Inhibition of NFkappa B in human IB3-1 cells assessed as inhibition of TNF-alpha-induced IL8 mRNA accumulation at 10 uM after 24 hrs by RT-PCR analysis relative to control. Type of experiment: cell-based. Summed up:
as §1

Experiment [3] has as its system IB3-1. Nature of the experiment: Inhibition of NFkappa B in human IB3-1 cells assessed as inhibition of TNF-alpha-induced IL8 mRNA accumulation at 30 uM after 24 hrs by RT-PCR analysis relative to control. It is filed as cell-based. Summed up:
as §1

In experiment [4] the test system is IB3-1. Description: Inhibition of NFkappa B in human IB3-1 cells assessed as inhibition of TNF-alpha-induced IL8 protein release at 30 uM after 24 hrs relative to control. It is filed as cell-based. In short, it runs like this: (§2)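 IB3-1 CF cells in LHC-8 with 5% FBS treated 24 h with compound plus TNF-α (80 ng/ml). IL-8 released into the culture supernatant measured by singleplex bead immunoassay (Bio-Plex): sample incubated with anti-IL-8 beads, then detection antibody, then streptavidin-phycoerythrin, read against cytokine standards as pg/ml; n = 3.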

In experiment [5] the test system is IB3-1. Description: Inhibition of NFkappa B in human IB3-1 cells assessed as inhibition of TNF-alpha-induced IL8 protein release at 10 uM after 24 hrs relative to control. Type of experiment: cell-based. In short, it runs like this:
as §2

Experiment [6] is described as follows: Inhibition of reconstituted NF-KB p50-p65 heterodimer/DNA interaction after 20 mins by EMSA. Summed up: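 p50 (10 ng) plus p65 (10 ng) human NF-κB proteins preincubated 20 min at room temperature with varying compound concentrations in buffer TF, 5% glycerol, 1 mM DTT. 0.25 ng 32P-labeled NF-κB site oligo then added for a further 20 min. Bound and free probe separated on 6% native polyacrylamide gel (0.25× TBE, 200 V); autoradiography.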
(In EMSA bound probe runs differently from free probe, usually more slowly.)

For experiment [7], the system named is IB3-1. Nature of the experiment: Inhibition of NFkappa B in human IB3-1 cells assessed as inhibition of TNF-alpha-induced IL8 protein release at 50 uM after 24 hrs relative to control. Type of experiment: cell-based. In short, it runs like this:
as §2

Experiment [8] in a line: Inhibition of NF-KB p50 subunit/DNA interaction after 20 mins by EMSA. In short, it runs like this:
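Human NF-κB p50 protein (10 ng) preincubated 20 min at room temperature with varying compound concentrations in buffer TF plus 5% glycerol, 1 mM DTT. Then 0.25 ng 32P-labeled double-stranded NF-κB consensus oligo (5'-CGC TGG GGA CTT TCC ACG G-3') added for 20 min more. Complexes resolved on 6% polyacrylamide gel in 0.25× TBE at 200 V; autoradiography.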

Calls of active or inactive are those of the source. The rule behind the calls is not given here.

Turning to `Cc1c(CC(=O)NC(Cc2ccccc2)C(=O)O)c(=O)oc2c(C)c3occ(C(C)(C)C)c3cc12` (racemic), the inhibition entry in experiment [1], in experiment [3], in experiment [4], in experiment [6] and in experiment [7] was “Active” in each case. Further, the inhibition result in experiment [2] and in experiment [5] was “inactive” each time.
On to `Cc1c(CC(=O)N[C@@H](Cc2ccccc2)C(=O)O)c(=O)oc2cc3occ(C(C)(C)C)c3cc12`, for which the inhibition entry in experiment [8] and in experiment [6] was “Active” throughout.
In the case of `Cc1c(CC(=O)NC(Cc2ccccc2)C(=O)O)c(=O)oc2cc3occ(C(C)(C)C)c3cc12` (racemic), the inhibition entry in experiment [8] and in experiment [6] was “Active” throughout.

For the origin of these results see ChEMBL document CHEMBL1828539, “Development of a novel furocoumarin derivative inhibiting NF-κB dependent biological functions: design, synthesis and biological effects” (Eur J Med Chem, 2011).
